First the molecules themselves.
B1: tRNA (parent)
chain: GUUCCGUUGGCGUAAUGGUAACGCGUCUCCCUCCUAAGGAGAAGACUGCGGGUUCGAGUCCCGUACGGAACG

Fewer inactive variants are shown than the library holds.

The data set covers variants of B1. Description: yeast fitness relative to wild type (ratio to wild type); higher = fitter; tRNA-Arg(CCU), competitive growth, 37 C, YPD. The gist of the method:
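A pool of Saccharomyces cerevisiae strains, each with a tRNA-Arg(CCU) gene variant at the native genomic locus, was competed in YPD at 37°C for 24 hours across six parallel replicates. The variants had been chemically synthesised at a 3% per-site mutation rate over 69 sites, and gene amplicons before and after competition were read by 100-nucleotide paired-end sequencing. Darwinian fitness relative to wild type rested on changes in genotype frequencies. Genotypes required ≥ 100 starting reads, and estimates < 0.5 were set to 0.5.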
For U2G U3C C55U C61A, the yeast fitness is at most 0.5. Turning to U3A A42U A43G G48C U53A A69C, the yeast fitness was at most 0.5. The value for U2G A43G G56A was 0.589; that for U2G G9C A20G A42C C46G C49U was 0.602. The value for U2G C24A A45G C61G C62U was at most 0.5; that for U2G A36G G51A was at most 0.5. For U3A C4G U8A C49G, the yeast fitness is at most 0.5. To U3A A14C A37C C49U belongs at most 0.5; to U2G C11U G23A C46U U54A, at most 0.5. To U2G C11G G12C C49U belongs at most 0.5; to U3A A21C C24G G56A, at most 0.5; to U2G C5A, 0.725. To U2G C49U C66U belongs 0.606. Regarding U3A A70G, the yeast fitness was determined as 1.

Take U2G C4U G25A A40C C46U: the yeast fitness was at most 0.5.

In the case of U3A A20G C22U, the yeast fitness is 0.584. To U2G C31U G50A C60U belongs at most 0.5; to U2G G12C C49U, at most 0.5; to U2G A40G G41C C60G, 0.688. Take U3A: the yeast fitness was determined as 1. Consider U2G C29U G44C U54A, for which the yeast fitness is 0.554. Regarding U3A A15C U16A U35A G52C C55A, the yeast fitness was at most 0.5. To U3A A40C U47A belongs 0.647; to U3A C4U C5U, 0.594. The value for U2G G48C C66U was 0.519; that for U2G U3C A20G C33U G39A was at most 0.5. With U2G C49U C62U, the yeast fitness turned out to be 0.565. To U3A A14C C24G C33G belongs at most 0.5; to U3A A15G U19A U32C G41A G50A, at most 0.5. To U2G U7C C55U C62G C66A belongs at most 0.5. The value for U2G C4A C22U U28G A42U G68U was at most 0.5.

Regarding U3A C4U G67C, the yeast fitness was 0.624. In the case of U2G G9C A20G G25A A42C C46G C49U A69C, the yeast fitness is at most 0.5. The value for U3A A21G C34G A40G C60G C62G was at most 0.5; that for U2G G18A C29G C31G was at most 0.5; that for U2G C62G C66U was at most 0.5. To U2G G12A U13A G25C U28A C33A G63C U64C belongs at most 0.5; to U3A C4G G9A C11G A45U, at most 0.5. To U3A A20U C29G A40U G50C belongs at most 0.5; to U2G C24G, 0.769. As for U2G C24A, the yeast fitness was 0.82. Take U2G A21G A40G: the yeast fitness was at most 0.5. To U2G C33G A45G A70U belongs at most 0.5; to U3A A20U C31G, 0.535. Regarding U2G C5U C34G C62U, the yeast fitness was at most 0.5. To U2G G10A A69C belongs at most 0.5. The value for U2G C11U A45C U53G was 0.583; that for U2G C4U C62U G68U was at most 0.5. To U2G A70U belongs 0.917; to U2G A70G, 1.07. Consider U2G C11U G23A, for which the yeast fitness was at most 0.5. Take U2G G6A C27U G39C: the yeast fitness is at most 0.5. As to U3A A21G A45U G67C, the yeast fitness was at most 0.5. As for U3A A36U, the yeast fitness stood at 0.681.

As to U2G C4A G38C G50A, the yeast fitness came to 0.713. To U3A A65C A70C belongs 0.679; to U2G C62G, 0.632.

Turning to U2G U28G G51C U64A C66U A69C, the yeast fitness is at most 0.5. To U2G C29G C33G belongs at most 0.5; to U2G G9C G12A A42C C46A G68C, at most 0.5. To U2G U19A A21G A65U G67C belongs 0.543; to U2G A40C A65G C66G, at most 0.5; to U3A C4U C61G G63C, at most 0.5. To U2G G12A U13A G25C U28A C33A G63C U64C C66U belongs at most 0.5.

Consider U2G U28A C29G G51A G56A G67C, for which the yeast fitness is at most 0.5. To U2G A43U G67C belongs 0.668; to U3A A36G C62U, 0.69; to U2G C27U C46U G58A, 0.662. Turning to U2G C29A A40U, the yeast fitness is at most 0.5. The value for U2G C29G G44C C49G A57U was at most 0.5; that for U2G G12C C49U C66U was at most 0.5; that for U2G A65C was 0.897.

With U2G C24A C31G A45U, the yeast fitness is at most 0.5. The value for U3A C4U C33U C61A was at most 0.5. The value for U3A A21C G25U A43C C61A C62U was 0.592; that for U2G G12C was 0.757; that for U2G U19G A70C was 0.685. The value for U2G G9C A14C C27U G58A was at most 0.5. For the variant U2G C46G, the yeast fitness is 0.864.

With U2G C46U, the yeast fitness turned out to be 1.01.

With U3A A21G A65C, the yeast fitness is 0.64. For the variant U2G U13A C22U C61U C66U, the yeast fitness was at most 0.5. To U2G G12A U35C belongs at most 0.5; to U2G U35G A45G C49G U59C C60U A69C, 0.618; to U2G C11A C30A A57U, at most 0.5. To U2G G9C A15G belongs at most 0.5. To U2G A45U C46G A69C belongs 0.537; to U2G A43U, 0.996.

On to U2G A43C, for which the yeast fitness was 1.07. To U2G U64A belongs 0.776; to U3A C4U G25C G63C, at most 0.5; to U2G A37C U54C, at most 0.5. The value for U2G G6A C27G U54C C62U was at most 0.5. In the case of U2G C33U C34G G48C G67C, the yeast fitness is at most 0.5. The value for U2G G6A C31G C33U U59G C66U G68A was at most 0.5; that for U2G C24G C29G C31G was 0.515; that for U2G C27G G67U was at most 0.5.

Consider U2G C27G G67C, for which the yeast fitness is at most 0.5. Take U2G G9C A65C G68A: the yeast fitness is at most 0.5.

U2G A57C G68U: the yeast fitness is at most 0.5.

Consider U3A C4U C5U G48C C49A G67C A70U, for which the yeast fitness worked out at 0.663. In the case of U3A A36U C55A C62U, the yeast fitness is at most 0.5. The value for U2G C27U C46U G68C was 0.763.

Consider U2G U28C, for which the yeast fitness worked out at 0.825. For the variant U2G U28A, the yeast fitness came out at 0.645.

For the variant U2G C4U C33G A37U U64G, the yeast fitness was at most 0.5. To U2G A42U belongs 0.804; to U2G U13G C49U G56A A70G, at most 0.5. To U2G C31U U64G A65U belongs at most 0.5. The value for U2G C27G G63A A65C G68C was 0.632; that for U3A A20U A45U G58C G67C was at most 0.5; that for U2G G9C A20G A42C C46G C49U G63A A69C was at most 0.5. Turning to U3A A37C G44C A45U, the yeast fitness was at most 0.5. The value for U2G C4U C60G was 0.54; that for U2G C29G A43C was 0.548; that for U2G C4U A36G A45U was 0.537. The value for U2G U54C was 0.962; that for U2G U54G was at most 0.5. The value for U2G G68C was 0.705; that for U2G U7G U16C C34U U54C A65U was at most 0.5; that for U2G C4A U16C C61G was 0.571. Regarding U2G C4U C27A C66A, the yeast fitness was at most 0.5. To U2G A36U C46G C62A A69C belongs at most 0.5; to U3A A40C C62U, 0.548; to U3A A20C A21G, 0.679. To U2G C4A U16C belongs at most 0.5. For U3A C4G A43G U47C, the yeast fitness is at most 0.5. The value for U2G U26G G44C G58A A65G was at most 0.5.

Consider U2G G50C U59A, for which the yeast fitness is 0.547. The value for U2G U3A was 0.736; that for U2G G9A A36G A57G C60U was 0.672; that for U2G G48C G52C C62G C66U was at most 0.5. Take U2G C11G C46G G51C U53A: the yeast fitness is at most 0.5. To U2G C34U U35C belongs at most 0.5; to U2G G63A, 0.876; to U2G C27U A36G C62A, at most 0.5. To U3A A14C A20C U28A C29G U32C G39A A70C belongs at most 0.5; to U3A A14G A15G A20U A37G G41A C62U C66U, at most 0.5. The value for U3A C4A U8C C29G A37C was 0.581; that for U2G C11G A36C C61G G63A was at most 0.5. For the variant U2G G9A, the yeast fitness came to 1.01. Take U2G C11U G52C C55G A70G: the yeast fitness was at most 0.5. The value for U3A A14U G50A A69C was at most 0.5; that for U2G C34G G39C was at most 0.5. On to U3A A42U, for which the yeast fitness was determined as 0.846.

Regarding U2G G6A, the yeast fitness was 0.634. Regarding U3A A14G C55U G63C, the yeast fitness is at most 0.5. To U2G U7G U16C C34U G50A U54C A65U belongs at most 0.5. To U2G A20U G25C C49G belongs at most 0.5; to U3A C4A G18C C34U A36G G63C, at most 0.5. With U2G G25C U28G A42C C61U, the yeast fitness was at most 0.5. The value for U2G C4U C34G was at most 0.5; that for U2G G52C C61G was at most 0.5; that for U2G U13C A21G U35A C55U A70G was at most 0.5. To U3A A15U G48A A57G C61A belongs at most 0.5; to U2G G48A G58C A65U G67C, at most 0.5; to U3A A65U, 0.704. On to U3A A65G, for which the yeast fitness is 0.899. As to U3A A14U A42U C55A, the yeast fitness was at most 0.5. To U3A A40C C60U C62G belongs at most 0.5; to U2G G9C A65C, 0.548. To U2G A42C U47A A65U belongs at most 0.5. The value for U3A A14G G23C was 0.716.

Take U3A A40G U53A: the yeast fitness is at most 0.5. Regarding U2G U7C A69U, the yeast fitness is at most 0.5. To U2G G18C G23U C27U U64A belongs at most 0.5; to U2G G48A G58A, 0.614.
